M5 PAM: human M5 muscarinic receptor positive allosteric modulators, primary screen, CHO-K1 cells, Fluo-8 calcium fluorescence. activation, % at 3 µM. 360,000 compounds, 0.3% hits. AID 624038, 2012. CHO-K1 hM5, ACh EC20 PAM; 0% = ACh EC20, 100% = ACh EC100;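 active means activation above the run cutoff, the mean activation of all test compounds plus 3 SD, cut at about 18% in these data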
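system = human M5 receptor in CHO-K1 cells | reagent = EC20 acetylcholine as agonist stimulus | compound dosing = single-point, 3 µM nominal | incubation = Fluo-8 loading 80 min at 37 °C plus 30 min room temperature | detection = Fluo-8 calcium dye fluorescence, kinetic read | benchmarks = low control EC20 acetylcholine (0%), high control EC100 acetylcholine (100%)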
M4 PAM: human M4 muscarinic receptor positive allosteric modulators, primary screen, CHO-K1 cells, Fluo-8 calcium fluorescence; activation, % at 3 µM; CHO-K1 hM4/Gqi5, ACh EC20; 0% = ACh EC20, 100% = maximal ACh; Muscarinic acetylcholine receptor M4 (Homo sapiens), P08173; 360,000 compounds, 0.4% hits;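 active means activation above its plate's cutoff, the mean activation of sample wells plus 3 SD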
Target sequence (P08173 whole entry, looked up): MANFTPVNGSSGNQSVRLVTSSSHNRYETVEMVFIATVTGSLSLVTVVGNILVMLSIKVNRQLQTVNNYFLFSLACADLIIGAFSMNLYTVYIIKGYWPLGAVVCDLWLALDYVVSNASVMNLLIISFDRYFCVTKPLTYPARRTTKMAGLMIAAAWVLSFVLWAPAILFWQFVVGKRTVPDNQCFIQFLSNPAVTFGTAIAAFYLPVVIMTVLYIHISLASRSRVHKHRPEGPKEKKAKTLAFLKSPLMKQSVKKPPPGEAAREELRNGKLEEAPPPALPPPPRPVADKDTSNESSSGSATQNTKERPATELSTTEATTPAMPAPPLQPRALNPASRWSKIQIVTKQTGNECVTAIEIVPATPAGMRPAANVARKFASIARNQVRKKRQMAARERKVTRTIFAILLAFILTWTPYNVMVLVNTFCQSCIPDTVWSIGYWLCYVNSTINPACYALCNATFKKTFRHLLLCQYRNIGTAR
M4 ag: human M4 muscarinic receptor agonists, primary screen, CHO-K1 cells, Fluo-8 calcium fluorescence; Muscarinic acetylcholine receptor M4 (Homo sapiens), P08173; 360,000 compounds, 0.14% hits; activation, % at 3 µM; CHO-K1 hM4/Gqi5; vehicle 0%, full acetylcholine response 100%;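 active means activation above the run mean over all test wells plus 3 SD, cut at about 32% in these data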;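 further: peak over basal fluorescence ratio per well then scaled between controls; 0% = DMSO wells and 100% = acetylcholine at EC100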
CHRM5 antagonist: human M5 muscarinic receptor antagonists, primary screen, CHO cells, Fluo-8 calcium fluorescence; inhibition, % at 3 µM; AID 624040, 2012; Muscarinic acetylcholine receptor M5 (Homo sapiens), P08912; CHO-hM5 cells, ACh EC80; 360,000 compounds, 0.59% hits;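 active means inhibition above a per-plate cutoff, the mean of that plate's test compounds plus 3 SD, cut at about 27% in these data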;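 further: 0% = acetylcholine EC80 with DMSO and 100% = DMSO without agonist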
CHRM4 antagonist: human M4 muscarinic receptor antagonists, primary screen, CHO cells, Fluo-8 calcium fluorescence. inhibition, % at 3 µM. Muscarinic acetylcholine receptor M4 (Homo sapiens), P08173. CHO-hM4 cells, ACh EC80. AID 624125, 2012. 360,000 compounds, 0.73% hits;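 active means inhibition above its plate's cutoff, the mean inhibition of sample wells plus 3 SD, cut at about 27% in these data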;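 further: 0% = acetylcholine EC80 with DMSO and 100% = DMSO without agonist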
M5 ag: human M5 muscarinic receptor agonists, primary screen, CHO-K1 cells, Fluo-8 calcium fluorescence; CHO-K1 hM5 cells; 0% DMSO wells, 100% maximal acetylcholine response; 360,000 compounds, 0.19% hits; AID 624037, 2012; activation, % at 3 µM;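 active means activation above the run's mean over test compounds plus 3 SD, cut at about 23% in these data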;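 further: signal is peak over basal fluorescence ratio across the kinetic read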
Numbers without * were called inactive. A selection: hits, their analogues and other compounds. The true share with any hit is near 1.8%.

SMILES	M5 PAM	M4 PAM	M4 ag	CHRM5 antagonist	CHRM4 antagonist	M5 ag
Cc1cccc(NS(=O)(=O)c2ccc(C(=O)N3CCN(c4ccccc4O)CC3)cc2)c1C	6	-4	17	5	10	2
O=S(=O)(c1ccc(N2CCCCCC2)nc1)N1CCCC1	-16	-17	0	-5	29*	-11
COc1ccc(OC)c(-c2nnc3n2N=C(c2ccc(OC)c(OCC4CC4)c2)CS3)c1	-14	-9	5	-3	29*	-12
O=C(CCC1CCN(Cc2ccccc2O)CC1)NC1CC1	21*	-3	0	-11	-5	-6
CC(=O)Nc1ccc(CN(C)c2c(C)nc3ccc(C(=O)NCCCn4ccnc4)cn23)cc1	0	-3	0	-2	4	-1
O=S1(=O)CCC(NC(=S)N2CCOCC2)C1 (stereo unspecified)	9	6	1	-8	-6	0
Brc1ccc(OCc2ccccc2)c(CNCc2ccncc2)c1	-23	-14	28	15	29*	3
CC(C)C(=O)Nc1ccc2c(c1)nc(CCN1CCCCC1)n2C	0	-8	0	7	14	-4
CN1CCN(C2=Nc3ccccc3Oc3ccc(Cl)cc32)CC1	-19	-16	1	72*	37*	-1
CCCCCCCCNC(=O)c1cccnc1SCC(=O)Nc1ccccc1OC	1	3	0	-6	-3	2
CCOC(=O)C1(CC2CCCCO2)CCN(Cc2cc3ccccc3[nH]2)CC1 (stereo unspecified)	-21	-24	125*	34*	59*	62*
O=C(O)c1cncc(C#CCC2CCCCC2)c1	7	6	1	-1	-3	1
COc1ccc(NC(=O)COc2ccccc2Cc2ccccc2)cc1S(N)(=O)=O	-13	-7	15	30*	21	9
Cc1ccc(S(=O)(=O)/N=C2/NC(=O)/C(=C/c3cc([N+](=O)[O-])ccc3O)S2)cc1	-18	-26	108*	8	30*	49*
O=C(CN1C(=O)NC2(CCc3ccccc32)C1=O)NCc1ccc(F)cc1 (stereo unspecified)	-7	18	0	7	-4	-2
CC1(c2ccc(OC(F)F)cc2)NC(=O)N(CC(=O)Nc2ccc3[nH]c(=O)[nH]c3c2)C1=O (stereo unspecified)	6	6	1	1	7	2
O=C(Nc1cccnc1)Nc1cc(Cl)cc(Cl)c1	-18	-15	17	30*	15	8
Cc1ccc(Cn2c(N/N=C/c3ccncc3)nc3c2c(=O)n(C)c(=O)n3C)cc1	1	-1	3	0	-6	-5
C=C1CC(Cn2cc(Br)c(=O)[nH]c2=O)(c2ccc(-c3ccccc3)cc2)OC1=O (stereo unspecified)	-22	-7	6	4	46*	-3
CC(=O)N1c2ccccc2Sc2ccccc21	-9	-10	-1	17	10	-19
O=C(NC(=O)N1CCN(C(c2ccccc2)c2ccccc2)CC1)c1ccccc1	-31	-35	0	16	30*	-16
Cc1sc2ncn(CC(=O)N3CCCC(C)C3)c(=O)c2c1S(=O)(=O)N1CCCCC1 (stereo unspecified)	4	-1	1	1	0	0
O=S(=O)(NNc1ccc(F)cc1F)c1cccc(Cl)c1	-8	-19	1	12	67*	-3
C=CCN(c1ccc(OC)cc1)S(=O)(=O)c1ccc(Cl)c(C(=O)OCC(=O)NC2CC2)c1	-10	-7	4	4	4	0
COC(=O)CN1CCN(C(c2ccccc2)c2ccccc2)CC1	1	-7	0	2	9	-7
SMILES	M5 PAM	M4 PAM	M4 ag	CHRM5 antagonist	CHRM4 antagonist	M5 ag
CCCCCC(C)NC(=O)CN1C(=O)NC(C)(c2ccc3ccccc3c2)C1=O (stereo unspecified)	4	23*	4	-10	-15	0
CC(C)[C@H](NC(=O)OC(C)(C)C)c1nnc(S(=O)(=O)Cc2c(F)cccc2Cl)o1	-3	-15	2	8	43*	-2
CC(C)c1ccc(NS(=O)(=O)c2ccc(N3C(=O)CCC3=O)cc2)cc1	-23	-51	21	27*	11	6
CC1=C2C3OC(=O)C(C)[C@@H]3CC[C@](C)(O)C2C2C3C4C5(C12)[C@H]1OC(=O)[C@@H](C)C1CC[C@]4(C)O[C@]5(C)[C@@H]3O (stereo partly specified)	5	0	0	-4	-2	-2
O=C(O)c1cccc(NC(=O)c2ccccc2)c1	-2	-3	0	3	14	-2
O=C(CCc1nnc2n(CCc3ccccc3)c(=O)c3ccccc3n12)NCCCN1CCCCC1	3	-13	8	-6	37*	-6
CCCCCCCC[n+]1cccc2c3ccccc3ccc21	-18	-25	0	36*	65*	-14
Cc1ccc(-c2nnc(-c3cc(C)on3)o2)cc1	-10	11	0	14	-11	-2
Cc1cc(/C=C2\SC(=S)N(C)C2=O)c(C)n1-c1ccccc1O	-19	-15	12	27	27*	6
CC(=O)NC1(NC(C)=O)CCN(C)C(c2ccccc2)C1C (stereo unspecified)	10	20	1	-8	11	26*
O=C(Nc1ccc(N2CCCCC2)cc1)c1ccc2ccccc2n1	2	-2	1	5	4	4
Cc1nn(-c2cc(C(F)(F)F)ccc2Cl)c2nc(C(Cl)(Cl)Cl)[nH]c(=O)c12	19*	-8	1	4	6	13
c1ccc2c(c1)ccc1ncccc12	0	21*	2	5	5	-3
O=C(Nc1ccc(Nc2ccccc2)cc1)c1ccc(Br)cc1	-4	2	0	3	7	1
Cc1ccc(S(=O)(=O)NC(=O)NCCCCNC(=O)NS(=O)(=O)c2ccc(C)cc2)cc1	21*	10	1	-18	7	6
CCOC(=O)c1ccccc1NC(=O)CSc1nc2[nH]ncc2c(=O)[nH]1	9	-5	1	-14	1	0
CCOC(=O)/C=c1\s/c(=C\c2ccc(C(F)(F)F)cc2)c(=O)n1CC(=O)NCc1ccco1	5	11	2	-10	-4	1
Cc1cccc(OCc2nc(C#N)c(N3CCCC3)o2)c1	21*	2	0	-11	-11	-4
CCN(CC)S(=O)(=O)c1cccc(NC(=O)/C=C/c2cccc([N+](=O)[O-])c2)c1	-19	-18	19	33*	17	-1
